According to ChEMBL document CHEMBL2424587, “Antiproliferative activity of abietane diterpenoids against human tumor cells” (J Nat Prod, 2013):
Activity calls are given as the source filed them. The rule behind the calls is not given here.

Assays:
[1] = tested on: HL-60; test: Cytotoxicity against human HL60 cells overexpressing neomycin-resistant gene after 72 hrs by MTT assay; assay type: functional, cell-based
[2] = tested on: U-937; test: Cytotoxicity against human U937 cells after 72 hrs by MTT assay; assay type: functional, cell-based; details: U-937, 72 h
In short: (§1)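 MTT assay: 1 × 10^4 exponentially growing cells per well incubated 72 h over a range of compound concentrations; MTT 0.5 mg/mL for 4 h at 37 °C, then 10% SDS in 0.05 M HCl overnight at room temperature in the dark; absorbance at 570 nm. Leukemia and SK-MEL-1 lines grown in RPMI 1640, MCF-7 in DMEM, both with 10% heat-inactivated FBS. IC50 given as mean ± SEM of 3–5 independent experiments, each in triplicate.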

[3] = tested on: HL-60; test: Induction of apoptosis in human HL60 cells assessed as procaspase-8 cleavage at 3 uM after 24 hrs by immunoblotting analysis; assay type: functional, cell-based
In short: (§2)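 HL-60 cells treated 24 h with 3 μM; immunoblots of lysates probed with antibodies that recognize both pro-caspases and cleaved caspases, and for PARP.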

[4] = tested on: HL-60; test: Induction of ROS-mediated cell death in human HL60 cells preincubated for 2 hrs in presence of NAC; assay type: functional, cell-based
In short: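 Antioxidant test in HL-60 cells: NAC 10 mM added with the diterpene, or NAC and diterpene preincubated together for 2 h before addition to cells; cell death then measured.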

[5] = tested on: HL-60; test: Induction of apoptosis in human HL60 cells assessed as externalization of phosphotidylserine at 3 uM after 24 hrs by AnnexinV-FITC/propidium iodide staining-based flow cytometry; assay type: functional, cell-based
In short: (§3)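 HL-60 cells given 3 μM for 24 h, stained with annexin V-FITC and propidium iodide, and analysed by flow cytometry; annexin+/PI− cells scored as early apoptotic and double-positive cells as late; three separate experiments.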

[6] = tested on: HL-60; test: Induction of apoptosis in human HL60 cells after 24 hrs by flow cytometry in presence of caspase-9 inhibitor Z-LEHD-FMK; assay type: functional, cell-based
In short: (§4)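 HL-60 cells pretreated 1 h with caspase inhibitor, then given diterpene for 24 h; hypodiploid cells counted by flow cytometry; mean ± SE of three independent experiments in triplicate.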

[7] = tested on: HL-60; test: Induction of apoptosis in human HL60 cells assessed as PARP cleavage at 3 uM after 24 hrs by immunoblotting analysis; assay type: functional, cell-based; in short: as §2
[8] = tested on: HL-60; test: Induction of apoptosis in human HL60 cells assessed as procaspase-3 cleavage at 3 uM after 24 hrs by immunoblotting analysis; assay type: functional, cell-based; in short: as §2
[9] = tested on: HL-60; test: Induction of apoptosis in human HL60 cells assessed as nuclear chromatin condensation after 6 hrs by Hoechst 33258 staining-based fluorescence microscopy; assay type: functional, cell-based
[10] = tested on: SK-MEL-1; test: Cytotoxicity against human SK-MEL-1 cells after 72 hrs by MTT assay; assay type: functional, cell-based; details: SK-MEL-1, 72 h; in short: as §1
[11] = tested on: HL-60; test: Induction of apoptosis in human HL60 cells assessed as hypodiploid cells after 24 hrs by flow cytometry in presence of caspase-8 inhibitor Z-IETD-FMK; assay type: functional, cell-based; in short: as §4
[12] = tested on: HL-60; test: Induction of apoptosis in human HL60 cells assessed as procaspase-6 cleavage at 3 uM after 24 hrs by immunoblotting analysis; assay type: functional, cell-based; in short: as §2
[13] = tested on: MOLT-3; test: Cytotoxicity against human MOLT3 cells after 72 hrs by MTT assay; assay type: functional, cell-based; details: MOLT-3, 72 h; in short: as §1
[14] = tested on: HL-60; test: Induction of apoptosis in human HL60 cells assessed as release of cytochrome c to cytosolic fraction by Western blotting analysis; assay type: functional, cell-based
[15] = tested on: HL-60; test: Induction of apoptosis in human HL60 cells assessed as reduction in mitochondrial membrane potential at 3 uM after 24 hrs by JC-1 staining-based flow cytometry in presence of cyclosporin A; assay type: functional, cell-based
In short: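 HL-60 cells exposed to 3 μM diterpene for 24 h alongside permeability transition pore inhibitors cyclosporin A (25 μM, 24 h) or bongkrekic acid (25−50 μM, 24 h). Apoptosis was scored by flow cytometry. Mitochondrial membrane potential was read by JC-1 fluorescence on flow cytometry.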

[16] = tested on: HL-60; test: Induction of apoptosis in human HL60 cells assessed as release of AIF to cytosolic fraction by Western blotting analysis; assay type: functional, cell-based
[17] = tested on: MCF7; test: Cytotoxicity against human MCF7 cells after 72 hrs by MTT assay; assay type: functional, cell-based; details: MCF7, 72 h; in short: as §1
[18] = tested on: HL-60; test: Induction of apoptosis in human HL60 cells assessed as nuclear chromatin fragmentation after 6 hrs by Hoechst 33258 staining-based fluorescence microscopy; assay type: functional, cell-based
[19] = tested on: PBMC; test: Cytotoxicity against human PBMC cells up to 3 uM after 24 hrs by MTT assay; assay type: cell-based
In short: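 PBMC from heparinized blood of healthy volunteers, isolated on Ficoll-Paque, cultured in parallel with HL-60 cells for 24 h at the stated concentrations; viability measured by MTT; Student's t-test versus untreated control.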

[20] = tested on: HL-60; test: Induction of apoptosis in human HL60 cells assessed as release of Smac/DIABLO to cytosolic fraction by Western blotting analysis; assay type: functional, cell-based
[21] = tested on: HL-60; test: Induction of apoptosis in human HL60 cells assessed as procaspase-4 cleavage at 3 uM after 24 hrs by immunoblotting analysis; assay type: functional, cell-based; in short: as §2
[22] = tested on: HL-60; test: Induction of apoptosis in human HL60 cells using DEVD-pNA as substrate assessed as caspase-3/7 activation at 3 uM after 24 hrs relative to control; assay type: functional
In short: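 HL-60 cells treated with 3 μM diterpene for 24 h. Lysates were assayed for cleavage of chromogenic tetrapeptide substrates DEVD-pNA (caspase-3/7), IETD-pNA (caspase-8) and LEHD-pNA (caspase-9). Activity is expressed as n-fold over untreated control. Mean ± SE of three independent experiments, each in triplicate.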

[23] = tested on: HL-60; test: Induction of apoptosis in human HL60 cells assessed as DNA fragmentation at 3 uM after 24 hrs by […]; assay type: functional, cell-based
[24] = tested on: HL-60; test: Induction of apoptosis in human HL60 cells assessed as early apoptotic cells at 3 uM after 24 hrs by AnnexinV-FITC/propidium iodide staining-based flow cytometry (reference value: 1.6%); assay type: functional; in short: as §3
[25] = tested on: HL-60; test: Induction of apoptosis in human HL60 cells at 3 uM after 24 hrs by flow cytometry in presence of Z-VAD-FMK; assay type: functional, cell-based
In short: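 HL-60 cells pretreated with pancaspase inhibitor Z-VAD-FMK (100 μM), then given diterpene (3 μM) for 24 h. Hypodiploid (sub-G1) apoptotic cells were counted by flow cytometry. Mean ± SE of three independent experiments, each in triplicate.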

[26] = tested on: U-937; test: Cytotoxicity against human U937 cells overexpressing Bcl-2 protein after 72 hrs by MTT assay; assay type: functional, cell-based; details: U-937, 72 h
[27] = tested on: HL-60; test: Cell cycle arrest in human HL60 cells assessed as accumulation at S phase at 3 uM after 24 hrs by […]propidium iodide staining-based flow cytometry (reference value: 32%); assay type: functional
[28] = tested on: HL-60; test: Induction of apoptosis in human HL60 cells assessed as hypodiploid cells at 3 uM by flow cytometry; assay type: functional, cell-based; details: TDE = time-dependent effect
[29] = tested on: HL-60; test: Induction of apoptosis in human HL60 cells assessed as late apoptotic cells at 3 uM after 24 hrs by AnnexinV-FITC/propidium iodide staining-based flow cytometry (reference value: 3.1%); assay type: functional; in short: as §3
[30] = tested on: HL-60; test: Cytotoxicity against human HL60 cells after 72 hrs by MTT assay; assay type: functional, cell-based; details: HL-60, 72 h; in short: as §1
[31] = tested on: HL-60; test: Induction of apoptosis in human HL60 cells assessed as reduction in mitochondrial membrane potential at 3 uM after 24 hrs by JC-1 staining-based flow cytometry; assay type: functional, cell-based
In short: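 ΔΨm in HL-60 cells after 24 h at 3 μM assessed by JC-1 fluorescence on flow cytometry; two separate experiments, each in triplicate.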

Row | SMILES | Activity [1] | IC50 [2] [nM] | Activity [3] | Activity [4] | Activity [5] | Activity [6] | Activity [7] | Activity [8] | Activity [9] | IC50 [10] [nM] | Activity [11] | Activity [12] | IC50 [13] [nM] | Activity [14] | Activity [15] | Activity [16] | IC50 [17] [nM] | Activity [18] | Activity [19] | Activity [20] | other results
1 | COc1ccc(C(=O)OC2=C(C(C)C)C(=O)C3=C(C2=O)[C@@]2(C)CCCC(C)(C)[C@@H]2[C@H](O)[C@H]3OC(C)=O)cc1 | Active | 1400 | Active | inactive | Active | Active | Active | Active | Active | 7200 | Active | inactive | 1500 | Active | Active | Active | 3100 | Active | Non-toxic | Active | Activity [21]: Active; fold change (FC) [22]: 2; Activity [23]: Active; Activity [24]: 30.2%; Activity [25]: Active; IC50 [26]: 2100 nM; Activity [27]: 21%; Activity [28]: tde; Activity [29]: 30.2%; IC50 [30]: 2700 nM; Activity [31]: Active
2 | CC(=O)O[C@H]1C2=C(C(=O)C(OC(=O)c3ccccc3)=C(C(C)C)C2=O)[C@@]2(C)CCCC(C)(C)[C@@H]2[C@@H]1OC(=O)c1ccccc1 | Active | 1800 | Active | inactive | Active | Active | Active | Active | Active | 3100 | inactive | Active | 6900 | Active | Active | Active | 25500 | Active | Non-toxic | Active | Activity [21]: Active; fold change (FC) [22]: 2; Activity [23]: Active; Activity [24]: 20.7%; Activity [25]: Active; IC50 [26]: 600 nM; Activity [27]: 16%; Activity [28]: tde; Activity [29]: 20.7%; IC50 [30]: 3600 nM; Activity [31]: Active
3 | CC(=O)O[C@H]1C2=C(C(=O)C(OC(=O)c3ccc(Cl)cc3)=C(C(C)C)C2=O)[C@@]2(C)CCCC(C)(C)[C@@H]2[C@@H]1O | Active | 1100 | Active | inactive | Active | Active | Active | Active | Active | 4000 | Active | inactive | 1400 | Active | Active | Active | 2900 | Active | Non-toxic | Active | Activity [21]: Active; fold change (FC) [22]: 2; Activity [23]: Active; Activity [24]: 28.8%; Activity [25]: Active; IC50 [26]: 1100 nM; Activity [27]: 23%; Activity [28]: tde; Activity [29]: 28.8%; IC50 [30]: 2400 nM; Activity [31]: Active
